# Entries after “also recorded” stand apart in the source; their conditions may differ.
# What was measured:
# human mGlu1 WT receptor [1] = biological target: T1, human mGlu1 WT receptor (Homo sapiens, UniProt Q13255); experiment: Calcium mobilization mGlu1 assay; format: cell-based
# hmGlu4 = hmGlu4 (Homo sapiens, UniProt Q14833); experiment: Calcium mobilization assay, mGlu4 PAM activity; format: cell-based; settings: n = 3 in triplicate
# [2] = Ex vivo metabolism/stability in rat plasma; format: in vitro ADME; settings: 10 μM incubation, 37 °C, 4 h, mass spectrometry
# Outline: (§1)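 Test compound at 10 μM incubation concentration in rat or human plasma at 37 °C. Samples were taken at 0 and 4 h and analysed by mass spectrometry for remaining parent and for metabolites formed.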
# [3] = Ex vivo metabolism/stability in human plasma; format: in vitro ADME; settings: 10 μM incubation, 37 °C, 4 h, mass spectrometry
# Outline: as §1
# rat mGlu1 WT receptors = rat mGlu1 WT receptors (Rattus norvegicus, UniProt P23385); experiment: Calcium mobilization concentration-response curves on rat mGlu1; format: cell-based
# Male C57Bl/6 mice = experiment: Behavioral convulsions, modified Racine score; format: in vivo; settings: for behavioral convulsions (modified Racine score 0–5): 10% Tween 80, monitored 3 h, n = 3
# Outline: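 Male C57Bl/6 mice (25–30 g) got a single ip dose of test compound (100 mg/kg) or a reference mGlu5 ago-PAM (1 or 3 mg/kg). Behavior was watched continuously for 3 h and convulsions were scored on a modified Racine scale (0–5).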
# [4] = In vitro intrinsic and hepatic clearance, human; format: in vitro ADME
# [5] = In vitro intrinsic and hepatic clearance, rat; format: in vitro ADME
# [6] = Plasma free fraction, human plasma; format: in vitro ADME
# [7] = Plasma free fraction, rat plasma; format: in vitro ADME
# [8] = system: CA3 pyramidal cell body layer in a mouse hippocampal slice preparation; experiment: Extracellular recording of spontaneous spike
# Outline: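 Hippocampal slices with extracellular recording from the CA3 pyramidal cell body layer. Frequency of spontaneous activity was tracked before, during and after bath application and washout of test compound (10 μM) or DHPG (50 μM, positive control). Each was compared with baseline by paired t test, n = 6 per treatment.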
# [9] = system: human mGlu1 mutant receptors (P729T, A683E, Y632H, P1014S); format: cell-based; settings: noted at compound concentrations above 1 μM
# mGlu2 = experiment: Standard fold-shift selectivity assay; format: cell-based; settings: 10 μM compound
# human mGlu1 WT receptor [10] = biological target: T1, human mGlu1 WT receptor; experiment: Fold-shift of glutamate concentration-response curve, human mGlu1 WT cells; format: cell-based; settings: 10 μM compound
# Rat iv PK = format: in vivo; settings: rat iv PK (0.2 mg/kg)
# T1 sequence (Q13255 19-1194): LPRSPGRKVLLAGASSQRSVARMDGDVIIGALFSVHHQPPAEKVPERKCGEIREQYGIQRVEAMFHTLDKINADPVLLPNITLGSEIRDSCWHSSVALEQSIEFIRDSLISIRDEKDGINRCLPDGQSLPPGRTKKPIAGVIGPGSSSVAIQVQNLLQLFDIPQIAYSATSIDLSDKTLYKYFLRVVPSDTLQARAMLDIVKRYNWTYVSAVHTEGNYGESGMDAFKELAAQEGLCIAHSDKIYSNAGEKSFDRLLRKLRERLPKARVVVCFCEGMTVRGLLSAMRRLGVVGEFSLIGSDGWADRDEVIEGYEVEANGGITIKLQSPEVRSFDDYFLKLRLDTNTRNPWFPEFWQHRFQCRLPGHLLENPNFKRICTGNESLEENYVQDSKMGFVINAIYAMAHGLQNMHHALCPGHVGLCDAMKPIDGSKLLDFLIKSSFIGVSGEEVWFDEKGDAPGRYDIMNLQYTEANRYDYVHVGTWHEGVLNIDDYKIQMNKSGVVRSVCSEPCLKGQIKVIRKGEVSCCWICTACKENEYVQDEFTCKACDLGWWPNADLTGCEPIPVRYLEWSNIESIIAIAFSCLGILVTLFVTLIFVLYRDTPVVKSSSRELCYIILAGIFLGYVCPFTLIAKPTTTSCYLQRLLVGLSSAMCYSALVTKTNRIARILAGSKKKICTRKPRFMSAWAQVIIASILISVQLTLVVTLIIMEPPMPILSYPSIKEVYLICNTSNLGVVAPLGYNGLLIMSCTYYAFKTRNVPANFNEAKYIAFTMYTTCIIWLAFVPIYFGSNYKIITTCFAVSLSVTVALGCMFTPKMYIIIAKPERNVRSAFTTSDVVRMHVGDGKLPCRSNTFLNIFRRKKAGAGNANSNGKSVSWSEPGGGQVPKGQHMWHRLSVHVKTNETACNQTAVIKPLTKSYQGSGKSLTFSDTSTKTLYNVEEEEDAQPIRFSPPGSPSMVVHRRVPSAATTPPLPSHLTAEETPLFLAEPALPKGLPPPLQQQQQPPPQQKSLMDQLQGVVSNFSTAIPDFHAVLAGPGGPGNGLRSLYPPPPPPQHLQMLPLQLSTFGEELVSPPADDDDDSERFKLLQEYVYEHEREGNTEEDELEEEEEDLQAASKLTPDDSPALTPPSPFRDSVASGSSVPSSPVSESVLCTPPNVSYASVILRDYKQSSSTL
# Chain of hmGlu4 (Q14833 33-912): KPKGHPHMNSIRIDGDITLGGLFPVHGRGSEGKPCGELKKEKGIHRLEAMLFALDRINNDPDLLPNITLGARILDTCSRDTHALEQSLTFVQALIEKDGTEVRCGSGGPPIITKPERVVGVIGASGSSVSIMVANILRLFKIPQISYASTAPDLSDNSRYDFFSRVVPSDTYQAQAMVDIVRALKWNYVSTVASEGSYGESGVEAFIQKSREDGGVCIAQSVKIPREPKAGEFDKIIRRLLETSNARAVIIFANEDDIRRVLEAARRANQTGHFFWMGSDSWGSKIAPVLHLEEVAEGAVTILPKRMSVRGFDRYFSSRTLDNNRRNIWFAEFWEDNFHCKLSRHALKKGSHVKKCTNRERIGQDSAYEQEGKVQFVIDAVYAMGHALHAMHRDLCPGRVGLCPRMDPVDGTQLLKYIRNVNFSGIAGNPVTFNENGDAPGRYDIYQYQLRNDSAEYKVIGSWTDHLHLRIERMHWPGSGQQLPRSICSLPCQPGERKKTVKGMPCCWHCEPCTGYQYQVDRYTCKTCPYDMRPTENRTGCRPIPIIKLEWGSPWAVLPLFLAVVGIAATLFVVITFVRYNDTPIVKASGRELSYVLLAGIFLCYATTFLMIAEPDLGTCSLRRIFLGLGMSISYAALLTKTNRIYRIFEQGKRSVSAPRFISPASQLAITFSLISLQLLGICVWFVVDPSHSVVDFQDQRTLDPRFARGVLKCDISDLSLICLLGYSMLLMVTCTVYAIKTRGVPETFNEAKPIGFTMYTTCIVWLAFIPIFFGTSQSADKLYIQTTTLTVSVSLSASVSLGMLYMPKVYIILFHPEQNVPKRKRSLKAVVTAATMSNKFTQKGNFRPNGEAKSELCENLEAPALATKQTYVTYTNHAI
# Chain of rat mGlu1 WT receptors (P23385 19-1199): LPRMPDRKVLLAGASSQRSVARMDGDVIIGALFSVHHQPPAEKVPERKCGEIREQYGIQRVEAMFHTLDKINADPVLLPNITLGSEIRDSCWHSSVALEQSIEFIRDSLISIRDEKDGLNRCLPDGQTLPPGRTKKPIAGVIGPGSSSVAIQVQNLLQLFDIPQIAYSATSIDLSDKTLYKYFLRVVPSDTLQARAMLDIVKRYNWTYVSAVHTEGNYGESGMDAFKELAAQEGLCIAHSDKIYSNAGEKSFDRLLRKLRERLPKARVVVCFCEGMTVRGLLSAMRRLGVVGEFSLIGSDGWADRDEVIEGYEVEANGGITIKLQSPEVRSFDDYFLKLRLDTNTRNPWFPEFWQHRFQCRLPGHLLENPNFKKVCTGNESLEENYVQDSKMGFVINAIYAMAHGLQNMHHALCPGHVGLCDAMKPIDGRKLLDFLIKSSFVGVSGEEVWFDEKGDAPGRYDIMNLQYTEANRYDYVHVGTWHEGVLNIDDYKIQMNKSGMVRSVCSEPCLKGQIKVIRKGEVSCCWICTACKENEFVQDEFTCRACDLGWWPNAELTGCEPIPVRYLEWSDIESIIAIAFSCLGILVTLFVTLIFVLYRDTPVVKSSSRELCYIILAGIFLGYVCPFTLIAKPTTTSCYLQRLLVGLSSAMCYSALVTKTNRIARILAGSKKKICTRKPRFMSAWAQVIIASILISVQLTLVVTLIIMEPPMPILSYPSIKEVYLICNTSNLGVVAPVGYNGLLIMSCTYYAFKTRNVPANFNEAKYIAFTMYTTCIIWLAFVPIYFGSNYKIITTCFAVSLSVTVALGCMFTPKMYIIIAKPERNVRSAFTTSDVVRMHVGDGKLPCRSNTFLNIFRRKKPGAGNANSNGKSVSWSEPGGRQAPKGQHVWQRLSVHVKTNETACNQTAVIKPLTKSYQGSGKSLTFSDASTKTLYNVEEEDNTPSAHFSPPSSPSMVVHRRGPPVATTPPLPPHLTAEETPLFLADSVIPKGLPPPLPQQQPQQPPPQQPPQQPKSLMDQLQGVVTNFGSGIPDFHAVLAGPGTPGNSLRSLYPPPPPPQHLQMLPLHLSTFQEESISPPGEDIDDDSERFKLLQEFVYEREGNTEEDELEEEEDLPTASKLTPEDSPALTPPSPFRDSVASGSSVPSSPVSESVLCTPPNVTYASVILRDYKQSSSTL
structure (smiles),measurement,setting,value
O=C(Nc1ccc(N2C(=O)c3ccccc3C2=O)c(Cl)c1)c1cnco1 [9d],mGlu1 PAM activity in words,human mGlu1 WT receptor [1],inactive
O=C(Nc1ccc(N2C(=O)c3ccccc3C2=O)c(Cl)c1)c1ncco1 [9e],mGlu1 PAM activity in words,human mGlu1 WT receptor [1],inactive
O=C(Nc1ccc(N2C(=O)c3ccccc3C2=O)c(Cl)c1)c1cncs1 [9i],mGlu1 PAM activity in words,human mGlu1 WT receptor [1],inactive
O=C(Nc1ccc(N2C(=O)c3ccccc3C2=O)c(Cl)c1)C1CCCO1 (stereo not drawn) [9n],mGlu1 PAM activity in words,human mGlu1 WT receptor [1],inactive
O=C(Nc1ccc(N2C(=O)c3ccccc3C2=O)c(Cl)c1)c1cc2ccccc2o1 [10m],mGlu1 PAM activity in words,human mGlu1 WT receptor [1],inactive
O=C(Nc1ccc(N2C(=O)c3ccccc3C2=O)c(Cl)c1)c1coc2ccccc12 [10n],mGlu1 PAM activity in words,human mGlu1 WT receptor [1],inactive
"Cc1ccoc1C(=O)Nc1ccc(N2C(=O)c3cccc(Cl)c3C2=O)c(Cl)c1 [17c, N-(3-Chloro-4-(4-chloro-1,3-dioxoisoindolin-2-yl)phenyl)-3-methylfuran-2-carboxamide]",hmGlu4 pEC50 (±SEM),hmGlu4,5.94 ± 0.22
"Cc1ccoc1C(=O)Nc1ccc(N2C(=O)c3ccc(Cl)cc3C2=O)c(Cl)c1 [17d, N-(3-Chloro-4-(5-chloro-1,3-dioxoisoindolin-2-yl)phenyl)-3-methylfuran-2-carboxamide]",parent compound remaining in rat plasma,[2],no parent 17d remains
same,parent compound remaining in human plasma,[3],no parent 17d remains
same,rat mGlu1 pEC50,rat mGlu1 WT receptors,6.95 ± 0.13
same,behavioral convulsions (modified Racine score 0–5),Male C57Bl/6 mice; 100 mg/kg ip,no measurable behavioral disturbances at any time point; also recorded: no adverse effects
same,human CLINT,[4],2.90 mL/min/kg
same,rat CLHEP,[5],17.2 mL/min/kg
same,rat CLINT,[5],22.8 mL/min/kg
same,human fu plasma,[6],unstable
same,rat fu plasma,[7],unstable
"Cc1ccoc1C(=O)Nc1ccc(N2C(=O)c3cccc(F)c3C2=O)c(Cl)c1 [17e, N-(3-Chloro-4-(4-fluoro-1,3-dioxoisoindolin-2-yl)phenyl)-3-methylfuran-2-carboxamide]",induction of epileptiform activity in CA3,[8]; 10 μM bath application,did not induce epileptiform activity; also recorded: does not induce epileptiform activity
same,behavioral convulsions (modified Racine score 0–5),Male C57Bl/6 mice; 100 mg/kg ip,no measurable behavioral disturbances at any time point; also recorded: no adverse effects
same,human CLHEP,[4],2.70 mL/min/kg
same,human CLINT,[4],3.10 mL/min/kg
same,ago-PAM activity across all four mutants,[9],≤ 40%
same,fold shift of glutamate CRC at mGlu2,mGlu2,< 2 fold
same,rat CLHEP,[5],52.3 mL/min/kg
same,rat CLINT,[5],207 mL/min/kg
same,hmGlu4 pEC50 (±SEM),hmGlu4,5.95 ± 0.16
"Cc1ccoc1C(=O)Nc1ccc(N2C(=O)c3ccc(F)cc3C2=O)c(Cl)c1 [17f, N-(3-Chloro-4-(5-fluoro-1,3-dioxoisoindolin-2-yl)phenyl)-3-methylfuran-2-carboxamide]",agonism at the highest concentration,human mGlu1 WT receptor [10],< 20%
"Cc1ccoc1C(=O)Nc1ccc(N2C(=O)c3ccncc3C2=O)c(Cl)c1 [17g, N-(3-Chloro-4-(1,3-dioxo-1,3-dihydro-2H-pyrrolo[3,4-c]-pyridin-2-yl)phenyl)-3-methylfuran-2-carboxamide]",rat mGlu1 pEC50,rat mGlu1 WT receptors,6.95 ± 0.15
same,behavioral convulsions (modified Racine score 0–5),Male C57Bl/6 mice; 100 mg/kg ip,no measurable behavioral disturbances at any time point; also recorded: no adverse effects
same,CLp,Rat iv PK,382 mL/min/kg
same,clearance,"Rat iv PK; rat, plasma, iv, 0.2 mg/kg, CLp",283 mL/min/kg
same,human CLINT,[4],167 mL/min/kg
same,rat CLHEP,[5],59.7 mL/min/kg
same,rat CLINT,[5],405 mL/min/kg
same,human fu plasma,[6],unstable
"N[C@H](C(=O)O)c1cc(O)cc(O)c1 [DHPG, S-3,5-dihydroxyphe-nylglycine, reference compound]",induction of epileptiform activity in CA3,"[8]; 50 μM, positive control",induced marked epileptiform activity
"O=C(Nc1nc(C(F)(F)F)co1)C1c2ccccc2Oc2ccccc21 [compound 5, reference compound]",behavioral convulsions (modified Racine score 0–5),Male C57Bl/6 mice; 100 mg/kg ip,no adverse effects
same,human CLINT,[4],262 mL/min/kg
same,rat CLHEP,[5],63.3 mL/min/kg
same,rat CLINT,[5],661 mL/min/kg
"O=C(Nc1ccc(N2C(=O)c3cccc(Cl)c3C2=O)c(Cl)c1)c1ncccc1Cl [compound 8, reference compound]",human CLINT,[4],17.2 mL/min/kg
same,rat CLINT,[5],39.9 mL/min/kg
same,human fu plasma,[6],unstable
same,rat fu plasma,[7],unstable
"C[C@@H](NC(=O)c1ccc(C#Cc2cccc(F)c2)cn1)C(C)(C)O [compound 18, (R)-5-((3-fluorophenyl)ethynyl)-N-(3-hydroxy-3-methylbutan-2-yl)picolinamide, reference compound]",time of peak convulsion responses after administration,Male C57Bl/6 mice; 1 or 3 mg/kg ip,approximately 5 min
same,behavioral convulsions (modified Racine score 0–5),Male C57Bl/6 mice; 1 or 3 mg/kg ip,"severe, dose-dependent behavioral manifestations of seizure activity; also recorded: Severe, dose-dependent behavioral convulsions"

# Reference: article PMC4839290 (Journal of medicinal chemistry, 2015)
